Screening results from PubChem.
GASC1 inh: inhibitors of human demethylase GASC-1 KDM4C | GST-KDM4C 2-372, H3K9me3 peptide, LANCE TR-FRET | Q9H3R0 | inhibition, % at 12.5 µM | hit rate 0.15% among 96,000;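 active = mean replicate inhibition above about 25%, with at least 55% of replicates also reaching it, limit read from the data, passing the limit was not always enough; inconclusive = only one of those two conditions met; inactive = neither condition met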
Target sequence (Q9H3R0 2-372 limits assumed): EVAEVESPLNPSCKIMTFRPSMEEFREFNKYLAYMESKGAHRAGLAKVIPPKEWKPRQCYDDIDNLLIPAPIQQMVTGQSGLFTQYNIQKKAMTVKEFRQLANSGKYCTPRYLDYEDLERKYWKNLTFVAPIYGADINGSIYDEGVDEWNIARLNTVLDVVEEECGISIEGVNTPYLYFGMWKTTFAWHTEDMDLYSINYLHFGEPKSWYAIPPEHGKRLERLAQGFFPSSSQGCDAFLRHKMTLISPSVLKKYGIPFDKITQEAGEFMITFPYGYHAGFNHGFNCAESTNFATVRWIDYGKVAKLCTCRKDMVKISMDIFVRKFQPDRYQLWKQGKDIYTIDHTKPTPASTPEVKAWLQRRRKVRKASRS
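System: N-terminal GST-fused human GASC-1 (KDM4C) fragment, residues 2-372; amount: enzyme final amount 10 nM; incubation: reaction 30 min RT, detection step 1 h RT; medium: HEPES buffer, pH 7.5, plus ascorbate; technique: LANCE TR-FRET, Eu antibody, ULight-streptavidin, EDTA, ex 340 nm, em 618/671 nm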
IDH1 R132H inh: inhibitors of human IDH1 R132H | O75874 | IDH1 R132H reductase, diaphorase/resazurin fluorescence, 60 min | inhibition, % at 10 µM | hit rate 0.18% among 70,000 | AID 624101; in the data active = inhibition above about 34%; inconclusive = no clear call, values can overlap the other calls; inactive = below about 11%;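 also: 0% = DMSO and 100% = no enzyme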
T cruzi growth-1: inhibitors of T. cruzi proliferation | T. cruzi beta-gal in NIH3T3, GalScreen luminescence, 90 h | inhibition, % at 8.34 µM | hit rate 5.9% among 77,000 | AID 624255;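 active = mean inhibition above about 93%, with at least 55% of replicates each passing it, limit read from the data, passing the limit was not always enough; inconclusive = only one of those two conditions holds; inactive = neither condition holds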
T cruzi growth-2: Trypanosoma cruzi proliferation inhibition; shares compounds with T cruzi growth-1; T. cruzi beta-gal in NIH3T3, GalScreen luminescence, 90 h; inhibition, % at 8.35 µM; hit rate 72% among 5,600; AID 651739;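 active = mean replicate inhibition above about 95% and at least 55% of replicates individually reaching it, limit read from the data; inconclusive = only one of the two criteria is met; inactive = neither criterion is met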
T cruzi growth-3: blocks T. cruzi growth in NIH3T3 host cells; shares compounds with T cruzi growth-1; T. cruzi beta-gal in NIH3T3, GalScreen luminescence, 90 h; inhibition, % at 2.09 µM; hit rate 21% among 5,600;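 active = mean inhibition above about 95%, with at least 55% of replicates also reaching it, limit read from the data; inconclusive = meets just one of the two conditions; inactive = meets neither condition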;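 also: plate controls were neutral control median for no effect and positive control median for full effect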
3T3 cytotox: kills mouse NIH/3T3 fibroblasts. cytotoxicity (signal decrease), % at 8.35 µM. hit rate 14% among 5,600. shares compounds with T cruzi growth-1. NIH/3T3 viability, CellTiter-Glo ATP luminescence, 90 h;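 active = mean signal decrease across replicates above about 35% based on untreated-well scatter, with enough replicates individually passing, limit read from the data; inconclusive = no rule stated though some were filed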;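 also: 0% = median of neutral control wells and 100% = median of positive control wells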
NIH3T3 tox 2: NIH/3T3 (mouse) viability loss | shares compounds with T cruzi growth-1 | hit rate 56% among 5,600 | NIH/3T3 viability, CellTiter-Glo ATP luminescence, 90 h | inhibition, % at 24.9 µM;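 active = mean loss of cell viability signal at or above a set limit, and enough replicates individually reaching it; inconclusive = meets only the mean limit or only the replicate share; inactive = meets neither condition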;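 also: 0% = median of neutral control wells and 100% = median of positive control wells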
Active calls of the source: *. Shown is part of a subset that was picked to be rich in hits.

`COc1cc(O)c(C(=O)c2c(O)cc(C)cc2O)c(C(=O)O)c1` gave IDH1 R132H inh 12.
Cc1cccc(-c2ccc([C@H]3[C@@H](CO)N4CCCCN(Cc5cncnc5)C[C@@H]34)cc2)c1 was read as GASC1 inh 2, T cruzi growth-1 106*, T cruzi growth-2 95*, T cruzi growth-3 85, 3T3 cytotox 37* and NIH3T3 tox 2 102*.
`CS(=O)(=O)N(CC(=O)Nc1ccccc1C(=O)O)c1ccc(F)cc1` gave IDH1 R132H inh -1.
For C[C@H](CO)N1C[C@H](C)[C@@H](CN(C)Cc2ccc3c(c2)OCO3)Oc2ccc(NC(=O)C3CC3)cc2CC1=O the results were GASC1 inh 8, IDH1 R132H inh 5 and T cruzi growth-1 77.
Screening C=C(C(=O)O)[C@@H]1CC[C@@]2(C)C=CC(=O)[C@@H](CCC3(O)C(=O)C=C[C@]4(C)CC[C@@H](C(=C)C(=O)O)C[C@@H]34)[C@@H]2C1 (stereo not given in full) returned IDH1 R132H inh 0.
C[C@H]1CN([C@@H](C)CO)S(=O)(=O)c2ccc(C#CCN(C)C)cc2O[C@@H]1CN(C)Cc1ccccc1 was read as GASC1 inh 5, IDH1 R132H inh 1, T cruzi growth-1 108*, T cruzi growth-2 105*, T cruzi growth-3 93, 3T3 cytotox 31 and NIH3T3 tox 2 105*.
For CCC(=O)N1CC[C@H]2[C@@H]1c1cc(-c3cccc(OC)c3)ccc1N(C)[C@H]2CO the results were GASC1 inh 0, T cruzi growth-1 99*, T cruzi growth-2 101*, T cruzi growth-3 77, 3T3 cytotox 11 and NIH3T3 tox 2 -4.
CCn1c(SCC(=O)c2cccc([N+](=O)[O-])c2)nnc1-c1cccnc1 was read as IDH1 R132H inh 0.
`Cc1cc(C)cc(N(CC(=O)Nc2c(C)cc(C)cc2C)S(C)(=O)=O)c1` gave IDH1 R132H inh -1.
Screening CC(C)CC#Cc1ccc2c(c1)O[C@H](CN(C)C(=O)NC(C)C)[C@@H](C)CN([C@H](C)CO)S2(=O)=O returned GASC1 inh -1, IDH1 R132H inh 0 and T cruzi growth-1 85.
Screening COc1ccccc1CCNC(=O)c1c(-c2c(F)cccc2Cl)noc1C returned IDH1 R132H inh 0.
C[C@H](CO)N1C[C@H](C)[C@H](CN(C)Cc2cccc(F)c2)Oc2cc(C#Cc3ccccn3)ccc2S1(=O)=O was read as GASC1 inh -8, T cruzi growth-1 124*, T cruzi growth-2 103*, T cruzi growth-3 103*, 3T3 cytotox -17 and NIH3T3 tox 2 -20.
For COc1ccc(S(=O)(=O)N(C)C[C@@H]2OCCCC[C@H](C)Oc3ccc(NS(=O)(=O)c4ccccc4)cc3C(=O)N([C@@H](C)CO)C[C@H]2C)cc1 the results were GASC1 inh -1 and T cruzi growth-1 92.
Screening O=C1c2ccccc2S(=O)(=O)N1CC(O)Cn1c2ccc(Cl)cc2c2cc(Cl)ccc21 (stereo not given) returned IDH1 R132H inh -1.
`COc1ccc(CN(C)C[C@H]2OCCCC[C@H](C)Oc3ccc(NC(=O)Nc4ccccc4)cc3C(=O)N([C@@H](C)CO)C[C@H]2C)cc1` gave GASC1 inh 0, T cruzi growth-1 inconclusive, T cruzi growth-2 109*, T cruzi growth-3 43, 3T3 cytotox 17 and NIH3T3 tox 2 34*.
CCCN(C)C[C@@H]1Oc2cc(C#CC(C)C)ccc2S(=O)(=O)N([C@@H](C)CO)C[C@H]1C was read as GASC1 inh 0, IDH1 R132H inh -1, T cruzi growth-1 102*, T cruzi growth-2 111*, T cruzi growth-3 91, 3T3 cytotox 10 and NIH3T3 tox 2 104*.
For Cc1ccc(C2=CC(c3ccccc3)SC(N)=N2)cc1 (stereo not given) the results were IDH1 R132H inh 1.
Cc1ccc(C(=O)C2C(=O)C(=O)N(Cc3ccco3)C2c2ccc(F)cc2)o1 (stereo not given) was read as IDH1 R132H inh 0.
`C[C@@H]1CN([C@@H](C)CO)S(=O)(=O)c2ccc(C3=CCCCC3)cc2O[C@H]1CN(C)C(=O)C1CCCCC1` gave GASC1 inh 0, IDH1 R132H inh 6, T cruzi growth-1 118*, T cruzi growth-2 104*, T cruzi growth-3 45, 3T3 cytotox 9 and NIH3T3 tox 2 96*.
For C[C@H](CO)N1C[C@H](C)[C@@H](CN(C)Cc2ccc(Oc3ccccc3)cc2)Oc2ncc(-c3ccncc3)cc2C1=O the results were GASC1 inh 4, IDH1 R132H inh 0, T cruzi growth-1 109*, T cruzi growth-2 111*, T cruzi growth-3 75, 3T3 cytotox 28 and NIH3T3 tox 2 105*.
`C/C=C/c1ccc2c(c1)O[C@@H](CN(C)Cc1ccccc1)[C@@H](C)CN([C@H](C)CO)S2(=O)=O` gave GASC1 inh 3, IDH1 R132H inh -1 and T cruzi growth-1 100.
`COc1ccccc1C#Cc1ccc2c(c1)O[C@H](CN(C)Cc1ccccc1)[C@H](C)CN([C@@H](C)CO)S2(=O)=O` gave GASC1 inh -4, IDH1 R132H inh 1, T cruzi growth-1 123*, T cruzi growth-2 105*, T cruzi growth-3 115*, 3T3 cytotox -16 and NIH3T3 tox 2 -22.
O=C(CSc1n[nH]c(-c2ccc(Cl)cc2)n1)Nc1c(F)cc(F)cc1Br was read as IDH1 R132H inh 0.
C[C@H](CO)N1C[C@H](C)[C@@H](CN(C)Cc2ccc(C(F)(F)F)cc2)OCCCC[C@H](C)Oc2ccc(NC(=O)Nc3ccc(C(F)(F)F)cc3)cc2C1=O was read as GASC1 inh 12 and T cruzi growth-1 32.
Screening CC(C)CC#Cc1ccc2c(c1)O[C@@H](CN(C)C(=O)Cc1cccnc1)[C@H](C)CN([C@@H](C)CO)S2(=O)=O returned GASC1 inh -2.
Screening CCCC#Cc1cnc2c(c1)C(=O)N([C@@H](C)CO)C[C@@H](C)[C@@H](CN(C)S(=O)(=O)c1cccc(OC)c1)O2 returned GASC1 inh -1 and T cruzi growth-1 88.
